Published values from different studies.
Target: Serine/threonine-protein kinase BRSK2 (BRSK2, Homo sapiens, UniProt Q8IWQ3)
Sequence (Q8IWQ3 1-736, as in one of the studies): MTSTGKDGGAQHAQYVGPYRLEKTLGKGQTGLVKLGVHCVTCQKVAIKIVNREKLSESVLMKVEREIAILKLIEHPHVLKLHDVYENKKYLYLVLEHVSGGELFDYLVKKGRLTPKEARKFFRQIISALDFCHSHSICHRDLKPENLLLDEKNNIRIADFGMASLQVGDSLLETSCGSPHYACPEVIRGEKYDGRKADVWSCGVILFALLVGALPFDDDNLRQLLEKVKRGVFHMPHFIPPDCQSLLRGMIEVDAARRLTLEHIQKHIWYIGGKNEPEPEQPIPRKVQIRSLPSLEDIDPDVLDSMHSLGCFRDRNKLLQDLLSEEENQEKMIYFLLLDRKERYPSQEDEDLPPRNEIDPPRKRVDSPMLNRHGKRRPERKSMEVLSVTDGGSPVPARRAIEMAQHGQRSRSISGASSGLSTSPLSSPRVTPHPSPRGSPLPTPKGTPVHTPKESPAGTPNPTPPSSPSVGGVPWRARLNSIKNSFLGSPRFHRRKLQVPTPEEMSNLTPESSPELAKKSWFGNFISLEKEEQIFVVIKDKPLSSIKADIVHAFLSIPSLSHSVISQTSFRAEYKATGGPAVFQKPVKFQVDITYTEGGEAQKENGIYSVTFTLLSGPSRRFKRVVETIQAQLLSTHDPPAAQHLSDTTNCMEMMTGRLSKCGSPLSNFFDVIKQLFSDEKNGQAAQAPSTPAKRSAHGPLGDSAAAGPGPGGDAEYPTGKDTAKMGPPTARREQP

| SMILES | assay | setting | remaining binding [%] |
| --- | --- | --- | --- |
| C=CC(=O)N1CCC(C(=O)NCC(=O)N2CCN(c3nc(-c4cnc(N)nc4C(F)F)nc(N4CCOCC4)n3)CC2)CC1 | binding, competition with immobilised ligand | 1 µM | 100 |
| O=C(NCCCN1CCOCC1)c1ccc(Nc2ncc(Cl)c(-c3ccc(Cl)s3)n2)cc1 | binding, competition with immobilised ligand | 1 µM | 45 |
| COc1ncc2cc3ccccc3nc2c1C#N | cell-free assay, competition with immobilised ligand | 5 µM | 74 |
| NS(=O)(=O)c1cc(NC(=O)Cc2ccccc2)ccc1Oc1cccc(Cl)c1 | cell-free assay, competition with immobilised ligand | 1 µM | 91 |
| C[C@H]1CCN(c2nccc(-c3cnn4ncccc34)n2)C1 | binding | 1 µM | 96 |
| O=C(Nc1cccnn1)N1CC(C/C=C/c2cncc(Oc3ccc(C(F)(F)F)cn3)n2)C1 | cell-free assay, competition with immobilised ligand | 1 µM | 100 |
| C[C@@H](c1ccc(-n2cnc3c(N)ncnc32)cc1)N1CCc2nn(C)c(Cc3ccccc3)c2C1=O | binding, competition with immobilised ligand | 0.1 µM | 90 |
| O=C(NCCCN1CCOCC1)c1ccc(Nc2nccc(-c3cc4ccccc4s3)n2)cc1 | binding, competition with immobilised ligand | 1 µM | 77 |
| N[C@H]1CCN(c2nccc(-c3cnn4ncccc34)n2)C1 | binding | 1 µM | 100 |
| Nc1cnc(N2CCc3cc(S(=O)(=O)Nc4c(F)cc(Cl)cc4F)cc(N4CCCC4=O)c32)nc1 | cell-free assay, competition with immobilised ligand | 1 µM | 80 |
| O=C(c1ccc(Nc2ncc(Cl)c(-c3ccc(Cl)s3)n2)cc1)N1CCC(N2CCCC2)CC1 | binding, competition with immobilised ligand | 1 µM | 58 |
| O=C(NS(=O)(=O)c1ccc(NCC2CCOCC2)c([N+](=O)[O-])c1)c1ccc(N2CCN(Cc3ccc(C(F)(F)F)cc3-c3ccc(Cl)cc3)CC2)cc1Oc1cnc2[nH]ccc2c1 | cell-free assay, competition with immobilised ligand | 1 µM | 87 |
| CC1CCCN1c1nccc(-c2cnn3ncccc23)n1 (stereo not drawn) | binding | 1 µM | 100 |
| COc1cnc(Nc2cccc(S(N)(=O)=O)c2)nc1N1CCN(c2ccccc2)CC1 | binding, competition with immobilised ligand | 1 µM | 100 |
| CN(C)c1nccc(-c2cnn3ncccc23)n1 | binding | 1 µM | 84 |
| CCCCN(CCCC)C(=O)CN1C[C@H](c2cc(OC)c3c(c2)OCO3)[C@@H](C(=O)O)[C@@H]1CC(C)(C)CCC | cell-free assay, competition with immobilised ligand | 1 µM | 95.6 |
| O=C(Nc1c[nH]nc1C(=O)NC1CCNCC1)c1cc(F)cc(F)c1 | binding, competition with immobilised ligand | 1 µM | 100 |
| F[C@@H]1CCN(c2nccc(-c3cnn4ncccc34)n2)C1 | binding | 1 µM | 100 |
| c1cncc(-c2cccc(Nc3nccc(NC4CCCCC4)n3)c2)c1 | binding, competition with immobilised ligand | 10 µM | 99 |
| CN(CCCC(F)(F)F)c1nccc(-c2cnn3ncccc23)n1 | binding | 1 µM | 100 |
| O=C(O)[C@@H]1[C@@H](Cn2nnc3ccccc3c2=O)CC[C@H]1C(=O)c1ccc(OCCC2CCOCC2)cc1 | cell-free assay, competition with immobilised ligand | 1 µM | 100 |
